Data set [1] in a line: Selectivity index, ratio of CC50 for human HepG2.2.15 cells to IC50 for Hepatitis B virus infected in human HepG2.2.15 cells assessed as inhibition of HBeAg secretion. The format is functional. Put shortly:
(§1)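 SI = CC50 (CCK-8, HepG2.2.15, 8 days) divided by IC50 for inhibition of HBeAg or HBsAg secretion measured by ELISA in HepG2.2.15 supernatants.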

A short description of data set [2]: Cytotoxicity against human HepG2.2.15 cells assessed as decrease in cell viability after 8 days by CCK-8 assay. A general note: Tetrazolium dyes change colour on reduction, which living cells bring about.
For data set [3], the system named is Hepatitis B virus. Put plainly: Antiviral activity against Hepatitis B virus infected in human HepG2.2.15 cells assessed as inhibition of HBsAg secretion by ELISA. It is filed as functional, cell-based. In a few lines: (§2)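 Supernatant from HepG2.2.15 cultures aspirated and HBeAg or HBsAg measured with a diagnostic ELISA kit, absorbance read on a plate reader. Inhibition (%) = (A normal cell group − A experimental group)/[…] × 100; IC50 is the concentration giving 50% inhibition of antigen secretion. Lamivudine positive control.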

Data set [4] is described as follows: Cytotoxicity against human HepG2.2.15 cells assessed as decrease in cell viability after 8 days by CCK-8 assay. It is filed as toxicity, cell-based, HepG2 2.2.15. In a few lines:
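HepG2.2.15 cells (HBV-transgenic human hepatoma) cultured in triplicate for 8 days with five doses of compound; untreated cells as controls. CCK-8 reagent added 0.5 h before end of culture, absorbance read at 450 nm, percent cell death calculated; CC50 is the concentration killing 50% of cells.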

Data set [5] concerns Hepatitis B virus. Kind of data set: Antiviral activity against Hepatitis B virus infected in human HepG2.2.15 cells assessed as inhibition of viral DNA replication after 8 days by real-time fluorescent PCR method. Conditions: HepG2.2.15, 192 h. It is filed as functional, cell-based. Put shortly:
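HepG2.2.15 cells exposed to compounds […] for 8 days; 100 µL culture supernatant added to extraction buffer, boiled 10 min, centrifuged 10 min, and aliquots assayed for extracellular HBV DNA by fluorescent-probe real-time quantitative PCR kit. Lamivudine positive control.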

A short description of data set [6]: Selectivity index, ratio of CC50 for human HepG2.2.15 cells to IC50 for Hepatitis B virus infected in human HepG2.2.15 cells assessed as inhibition of HBsAg secretion. The format is functional. In a few lines:
as §1

In data set [7] the test system is Hepatitis B virus. Put plainly: Antiviral activity against Hepatitis B virus infected in human HepG2.2.15 cells assessed as inhibition of HBeAg secretion by ELISA. It is filed as functional, cell-based. In a few lines: as §2
Background: ELISA stands for enzyme-linked immunosorbent assay.

Data set [8] can be described thus: Cytotoxicity against human HepAD38 cells. It is filed as toxicity, cell-based.
Data set [9] has as its system Hepatitis B virus. Put plainly: Antiviral activity against Hepatitis B virus infected in human HepAD38 cells assessed as inhibition of viral DNA replication. The format is functional, cell-based.
The test system of data set [10] is Hepatitis B virus. Kind of data set: Antiviral activity against Hepatitis B virus. The format is functional.

The structures appear in SMILES notation. pIC50: −log10 of the molar value.

As usually defined, the IC50 is the point on the concentration scale where inhibition reaches its midpoint. The pIC50 is the IC50 on a negative log10 scale, so that one unit is a factor of ten. One may read the CC50 as the concentration that lowers cell viability or growth by half.

For `CC(C)Cc1sc(-c2nccs2)nc1C(=O)NCc1ccc(F)cc1`, the “Ratio CC50/IC50” value in data set [1] is on record as 1.63; in [6], 1.48. For the same compound, the IC50 at 8 days in data set [2] was found to be 50.4 µM. Moreover, the pIC50 in the data set on Hepatitis B virus [3] was 4.46; in the data set on Hepatitis B virus [5], 5.88; with Hepatitis B virus [7], 4.50. Moreover, the CC50 at 192 h in data set [4] came out at 51.5 µM.
Consider `CCOC(=O)c1cn(-c2cccc([N+](=O)[O-])c2)nc1CC(C)C`, for which the negative logarithm of the IC50 (pIC50) was 4.20 in the data set with Hepatitis B virus [3] and 4.23 with Hepatitis B virus [7]. The CC50 at 192 h in data set [4] worked out at 59.3 µM. For the same compound, the “Ratio CC50/IC50” value in data set [6] is listed as 0.94.
Regarding `CC(C)Cc1nn(-c2cccc(F)c2)cc1C(=O)NCc1ccncc1`, the “Ratio CC50/IC50” value in [1] was >1.41. The negative logarithm of the IC50 (pIC50) is < 4.00 with Hepatitis B virus [3] and 4.15 in the data set with Hepatitis B virus [7]. In addition, in data set [4], the CC50 at 192 h was > 100 µM.
Consider `CC(C)Cc1nn(-c2nccs2)cc1C(=O)NCc1ccccc1F`, for which the “Ratio CC50/IC50” value was >3.85 in data set [1] and >2 in data set [6]. The negative-log IC50 (pIC50) with Hepatitis B virus [3] was 4.30; in the data set with Hepatitis B virus [7], 4.59. For the same compound, in data set [4], the cytotoxic concentration (CC50) at 192 h is > 100 µM.
Turning to `COc1ccccc1/C(Br)=C(/NC(=O)c1ccc([N+](=O)[O-])cc1)C(=O)N1CCCCC1`, the negative-log IC50 (pIC50) is < 4.29 in [8] and 6.89 with Hepatitis B virus [9].
In the case of `CCOC(=O)c1nc(-c2cncs2)sc1CC(C)C`, the pIC50 in the data set on Hepatitis B virus [5] was 5.96.
As to `CC(C)Cc1nn(-c2cccc(F)c2)cc1C(=O)NNc1ccc(F)cc1`, in data set [1], the “Ratio CC50/IC50” value is listed as 1.34. Moreover, the negative-log IC50 (pIC50) in the data set with Hepatitis B virus [3] was 4.28; in the data set with Hepatitis B virus [7], 4.47. Moreover, the half-maximal cytotoxic concentration (CC50) at 192 h in data set [4] worked out at 45.4 µM.
As to `CC(C)Cc1nn(-c2nccs2)cc1C(=O)NCc1ccc(C(F)(F)F)cc1`, the pIC50 in the data set on Hepatitis B virus [3] and in the data set on Hepatitis B virus [7] was < 4.00 each time. Moreover, the CC50 at 192 h in data set [4] is > 100 µM.
Regarding `CC(C)Cc1nn(-c2cccc(F)c2)cc1C(=O)Nc1ccc(F)cc1`, the “Ratio CC50/IC50” value came to 1.47 in data set [1] and 1.4 in data set [6]. Also, the pIC50 in the data set with Hepatitis B virus [3] was 4.59; in the data set with Hepatitis B virus [7] it was 4.61. The cytotoxic concentration (CC50) at 192 h in data set [4] is 36.2 µM.
Take `CCOC(=O)c1cn(-c2ccc([N+](=O)[O-])cc2)nc1CC(C)C`: the pIC50 in the data set on Hepatitis B virus [3] and with Hepatitis B virus [7] was < 4.00 each time. Moreover, in data set [4], the CC50 at 192 h is > 100 µM.
`CCOC(=O)c1cn(-c2ccc(OC)cc2)nc1CC(C)C`: the “Ratio CC50/IC50” value was found to be 1.08 in [1] and 1.12 in data set [6]. The negative-log IC50 (pIC50) in the data set with Hepatitis B virus [3] is 4.16; in the data set with Hepatitis B virus [7], 4.15. Besides, the CC50 at 192 h in [4] was determined as 77.1 µM.
For `CCOC(=O)c1cn(-c2ccccc2F)nc1CC(C)C` the same measures were >1.21, >1.05, 4.02, 4.08 and > 100 µM.
For `CC(C)Cc1nn(-c2nccs2)cc1C(=O)NCc1ccc(F)cc1` the same measures were >3.18, >2.25, 4.35, 4.50 and > 100 µM.
`CC(C)Cc1nn(-c2nccs2)cc1C(=O)NCc1ccc(N)cc1`: the pIC50 in the data set with Hepatitis B virus [3] and with Hepatitis B virus [7] was < 4.00 throughout. In addition, the cytotoxic concentration (CC50) at 192 h in data set [4] is > 100 µM.
Take `CC(C)Cc1nn(-c2nccs2)cc1C(=O)Nc1ccc(F)cc1`: the “Ratio CC50/IC50” value was found to be 37.69 in data set [1] and 3.44 in data set [6]. The pIC50 with Hepatitis B virus [3] is 4.61; in the data set with Hepatitis B virus [7] it was 5.65. Moreover, the CC50 at 192 h in [4] is 83.7 µM.
For `COc1ccc(CONC(=O)c2cn(-c3cccc(F)c3)nc2CC(C)C)cc1` the same measures were 1.52, 1.18, 4.24, 4.35 and 67.9 µM.
Consider `CC(C)Cc1nn(-c2cccc(F)c2)cc1C(=O)NCc1ccccc1`, for which the “Ratio CC50/IC50” value in [1] and in data set [6] was 2.23 throughout. Also, the negative logarithm of the IC50 (pIC50) in the data set on Hepatitis B virus [3] and in the data set on Hepatitis B virus [7] was 4.41 throughout. In addition, the CC50 at 192 h in [4] was 85.9 µM.
For the compound `CCOC(=O)c1cn(-c2cccc(OC)c2)nc1CC(C)C`, the “Ratio CC50/IC50” value in data set [1] was 1; in data set [6], 1.11. The negative logarithm of the IC50 (pIC50) in the data set with Hepatitis B virus [3] is 4.20; in the data set on Hepatitis B virus [7], 4.15. Moreover, the CC50 at 192 h in [4] is 70.5 µM.
For the compound `CCOC(=O)c1cn(-c2ccccc2[N+](=O)[O-])nc1CC(C)C`, the “Ratio CC50/IC50” value in [1] was >0.78; in [6] it was 0.1. Further, the pIC50 with Hepatitis B virus [3] is 4.31; in the data set on Hepatitis B virus [7], > 5.20. The CC50 at 192 h in [4] is 4.85 µM.
Regarding `CC(C)Cc1nn(-c2nccs2)cc1C(=O)NCc1ccc(O)cc1`, the “Ratio CC50/IC50” value in data set [1] was >1.16. In addition, the values for the pIC50 in the data set on Hepatitis B virus [3] and in the data set with Hepatitis B virus [7] were < 4.00 and 4.06, respectively. Further, in [4], the CC50 at 192 h is > 100 µM.
For `COc1ccc(CNC(=O)c2cn(-c3nccs3)nc2CC(C)C)cc1`, in that order: >1.05, < 4.00, 4.02 and > 100 µM.
On to `CCOC(=O)c1cn(-c2ccc(F)cc2)nc1CC(C)C`, for which the negative-log IC50 (pIC50) with Hepatitis B virus [3] and in the data set with Hepatitis B virus [7] was < 4.00 throughout. In addition, the CC50 at 192 h in [4] was > 100 µM.
Consider `CC(C)Cc1nn(-c2nccs2)cc1C(=O)NCc1cccc(F)c1`, for which the “Ratio CC50/IC50” value in data set [1] is reported as >5.8; in [6], >1.7. The pIC50 was 4.23 with Hepatitis B virus [3] and 4.76 in the data set on Hepatitis B virus [7]. Moreover, the 50% cytotoxic concentration (CC50) at 192 h in [4] was > 100 µM.
For `CCOC(=O)c1cn(-c2nccs2)nc1CC(C)C`, the pIC50 in the data set on Hepatitis B virus [3] and with Hepatitis B virus [7] was < 4.00 in each case. Also, the cytotoxic concentration (CC50) at 192 h in [4] was > 100 µM.
Turning to `CCOC(=O)c1cn(-c2ccc(C(=O)O)cc2)nc1CC(C)C`, the negative-log IC50 (pIC50) in the data set with Hepatitis B virus [3] and in the data set on Hepatitis B virus [7] was < 4.00 each time. In addition, in [4], the cytotoxic concentration (CC50) at 192 h is > 100 µM.
Take `CC(C)Cc1nn(-c2cccc(F)c2)cc1C(=O)NCC1CCN(C(=O)OC(C)(C)C)CC1`: the pIC50 in the data set on Hepatitis B virus [3] and with Hepatitis B virus [7] was < 4.00 in each case. The CC50 at 192 h in data set [4] was > 100 µM.
As for `CCOC(=O)c1nc(-c2cccc(F)c2)sc1CC(C)C`, the pIC50 in the data set on Hepatitis B virus [10] is > 7.30.
On to `CC(C)Cc1nn(-c2cccc(F)c2)cc1C(=O)NCc1ccc(F)cc1`, for which the negative logarithm of the IC50 (pIC50) with Hepatitis B virus [3] and in the data set on Hepatitis B virus [7] was < 4.00 each time. Also, the 50% cytotoxic concentration (CC50) at 192 h in data set [4] was > 100 µM.
As to `COC(=O)c1nc(-c2cnc([C@@H](NC(=O)c3cccs3)C(C)C)s2)oc1C`, the negative-log IC50 (pIC50) in the data set on Hepatitis B virus [5] is 4.12.
On to `CC(C)Cc1nn(-c2nccs2)cc1C(=O)NCc1ccc(F)cc1F`, for which the “Ratio CC50/IC50” value in [1] is recorded as 9.46; in data set [6], 2. The pIC50 in the data set with Hepatitis B virus [3] is 4.38; in the data set with Hepatitis B virus [7] it was 5.05. Also, the CC50 at 192 h in data set [4] worked out at 83.6 µM.
In the case of `CCOC(=O)c1cn(-c2cccc(C(=O)O)c2)nc1CC(C)C`, the “Ratio CC50/IC50” value is reported as 0.15 in data set [1] and 0.17 in [6]. Besides, the negative logarithm of the IC50 (pIC50) with Hepatitis B virus [3] is 4.38; in the data set with Hepatitis B virus [7] it was 4.32. For the same compound, in data set [4], the CC50 at 192 h is 7.1 µM.
On to `Nc1ccn([C@@H]2CS[C@H](CO)O2)c(=O)n1` [LAMIVUDINE], for which the pIC50 in the data set on Hepatitis B virus [3] and with Hepatitis B virus [7] was < 4.00 in each case. The cytotoxic concentration (CC50) at 192 h in data set [4] was > 100 µM.

The values above are taken from ChEMBL document CHEMBL3870310, “Design, synthesis and evaluation of pyrazole derivatives as non-nucleoside hepatitis B virus inhibitors” (Eur J Med Chem, 2016).
